Rtt109 HAT inh = inhibitors of Candida albicans Rtt109/Vps75 histone acetyltransferase; Q5AAJ8; purified Rtt109/Vps75, ThioGlo CoA-SH fluorescence, 4 h; inhibition, % at 34.9 µM; 330,000 tested, 0.16% active;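 active = inhibition of at least 50% in every replicate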
Target sequence (Q5AAJ8 whole entry, looked up): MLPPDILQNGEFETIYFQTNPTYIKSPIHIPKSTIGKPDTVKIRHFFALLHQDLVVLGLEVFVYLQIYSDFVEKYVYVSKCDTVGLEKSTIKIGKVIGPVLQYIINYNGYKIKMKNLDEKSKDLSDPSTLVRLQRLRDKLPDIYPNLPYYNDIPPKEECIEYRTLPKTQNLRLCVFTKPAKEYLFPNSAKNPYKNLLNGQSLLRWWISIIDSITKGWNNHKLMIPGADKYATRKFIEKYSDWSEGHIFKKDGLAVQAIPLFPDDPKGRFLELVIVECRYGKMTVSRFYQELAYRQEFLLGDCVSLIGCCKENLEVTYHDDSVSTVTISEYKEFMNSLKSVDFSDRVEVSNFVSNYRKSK
PAX8 inh HTS = lowers PAX8-driven luciferase in RMG-I cells; RMG-I TPO-luciferase reporter, SteadyGlo, 24 h; 360,000 tested, 1.2% active; inhibition, % at 12.6 µM; AID 652154;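 active = mean replicate inhibition at least 60% with every replicate also reaching 60%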;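 also: luciferase light reporting Pax8 driven TPO promoter activity; plate controls were median of neutral control wells for no effect and mitoxantrone controls for full effect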
HIV Env fusion = HIV envelope-mediated fusion inhibition; 360,000 tested, 1.1% active; inhibition, % at 12.3 µM; HeLa-JRFL Env/CEM21 cell fusion, luciferase;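 active = mean replicate inhibition score of at least 50 and every replicate individually at or above 50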;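 also: 0% = plate neutral controls and 100% = maraviroc near 300 nM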
Glyco luc inh = N-linked glycosylation inhibition | D54 ERlucT glycosylation luciferase reporter, 24 h; percent of 100 nM tunicamycin response | reporter increase, % at 12.5 µM | 360,000 tested, 0.23% active;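 active = mean luciferase reporter signal, scaled so untreated is 0 and the glycosylation-blocking control 100, at or above a set limit in every replicate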;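 also: luciferase carries N-glycosylation sites so blocking glycosylation raises the light; 0% = median of neutral control wells and 100% = median of 100 nM tunicamycin wells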
Arr AP2 block = human beta-arrestin and AP2 interaction inhibition | FITC-arrestin peptide / GST-AP2 beads, flow cytometry; AP2 beta2 appendage carries R879A mutation | inhibition, % at 10 µM | 340,000 tested, 0.31% active | AID 504490;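 active = inhibition above a set limit, near 3 SD of compounds lacking own fluorescence, cut at about 54% in these data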;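 also: plate controls were DMSO wells for no effect and 5 µM unlabelled arrestin peptide for full effect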
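System: GST-AP2 R879A glutathione beads | Also added: FITC-arrestin peptide, 50 nM | Times: 12 min plus 1 h, RT | Signal: Bead flow cytometry, FITC channel | Buffer or medium: PBS with 0.05% Tween 20 and 0.1% BSA | Read-out basis: Percent drop in bead-associated FITC signal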
PfHsp90 set2 = reduces growth (ATP signal) of yeast expressing P. falciparum Hsp90; S. cerevisiae expressing PfHsp90, BacTiter-Glo ATP, 48 h; yeast lacking PDR1 and PDR3 efflux regulators; inhibition, % at 9.4 µM; 310,000 tested, 0.32% active;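 active = every replicate shows inhibition above about 80%, whatever the replicate mean, limit read from the data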;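 also: 0% = DMSO neutral controls and 100% = 20 µM radicicol positive controls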
Numbers without * were called inactive; ? = inconclusive; . = no result shown; [ ] = another dose, or the depositor's remark. In the library only some 2.3% were active in any assay of this set; here they are far more common.

SMILES	Rtt109 HAT inh	PAX8 inh HTS	HIV Env fusion	Glyco luc inh	Arr AP2 block	PfHsp90 set2
Cn1c(-c2ccccc2)c[n+]2c1-c1ccccc1C2	2.5	25.1	56.7*	2.9	2.8	-10.1
COc1ccc2[nH]c(C(=O)N3CCN(Cc4ccccc4)CC3)cc2c1OC	9.4	17.9	-0.3	45.0*	1.5	10.6
COc1ccc(NC(=O)Nc2cccc3c2O[C@H](CN(C)Cc2ccccc2)[C@@H](C)CN([C@H](C)CO)C3=O)cc1	.	.	3.6[16.7 µM]	.	.	.
CC(NC(=O)c1ccc(Br)cc1)c1ccc2c(c1)CCCC2 (centres undefined)	-2.8	21.6	26.1	-1.5	0.9	105.0*
COCCCNC(=O)[C@@]1(CCS(=O)(=O)c2ccccc2)COC(c2ccc(OCCCO)cc2)=N1	.	-0.5	0.0[16.7 µM]	.	.	.
CC(C)N(C[C@H]1N[C@@H](CO)[C@H]1c1ccccc1)C(=O)c1ccccc1	.	-14.9	.	.	.	.
COc1cccc(S(=O)(=O)Nc2ccc3c(c2)[C@H]2C[C@H](CC(=O)NCc4ccccc4F)O[C@H](CO)[C@H]2O3)c1	.	96.7*	?	.	.	.
Nc1nc(Cl)cc(N2CCC(c3cc(-c4ccc(Cl)cc4Cl)n[nH]3)CC2)n1	0.5	23.0	101.5*	2.3	0.0	-42.6
CN(C(=O)c1cccc(NC(=O)Cc2cccc(NC(=O)C3CCCN(C(=O)C4CCC4)C3)c2)c1)C1CCC1 (centres undefined)	0.7	-24.9	85.3*	-0.7	45.3	-5.6
Cc1ccc(S(=O)(=O)N[C@H]2C=C[C@H](CC(=O)N3CCC(Cc4ccccc4)CC3)O[C@H]2CO)cc1	.	-14.0	76.4*[16.7 µM]	.	.	.
Cc1ccc2nsnc2c1NC(=O)c1ccc(-c2cc(Cl)ccc2Cl)o1	-11.4	.	.	128.5*	-40.8	14.3
C#CCN(C[C@@H]1[C@@H](OC(=O)Nc2cccs2)[C@@H](OC(=O)Nc2cccs2)C[C@H](C(=O)OC)[C@@H]1C(=O)OC)S(=O)(=O)c1ccc(C)cc1	.	39.2	-27.2	.	.	.
Cc1ccc(C(=O)Nc2ncc([N+](=O)[O-])s2)cc1	-0.7	86.8*	36.1	-22.6	-5.0	0.6
Cc1ccccc1NC(=O)CSC(N)=O	?	.	.	1.8	-0.4	.
Cc1ccc(S(=O)(=O)N2CCN(C(=O)CNC(=O)c3ccc(Br)o3)CC2)cc1	10.8	12.4	64.3*	0.7	-7.1	.
COC(=O)C1=C(C)N(Cc2ccc(C(F)(F)F)cc2)C(=NCc2ccccc2)NC1c1ccc(C(F)(F)F)cc1 (centres undefined)	.	84.4*	18.2	.	.	.
C[C@@H]1CN([C@@H](C)CO)C(=O)c2cc(NS(C)(=O)=O)ccc2O[C@@H](C)CCCCO[C@H]1CN(C)Cc1ccccc1	.	0.1	-1.4[16.7 µM]	.	.	.
CCN1C(=O)[C@H]2[C@H]3CN=C(SCc4ccc(Cl)cc4)N3[C@@](C)(C(=O)OC)[C@H]2C1=O	5.2	-13.6	34.4	1.7	2.2	-15.5
COc1ccc2c(c1)[nH]c1c(N3CCN(Cc4ccc5c(c4)OCO5)CC3)ncnc12	5.6	.	97.2*	13.0	9.0	7.0
COc1ccc2[nH]c(=O)c(CN(CCO)S(=O)(=O)c3c(C)ccc4nsnc34)cc2c1	1.9	1.0	-124.0	-0.6	-4.2	.
COc1ccc(CN(C)C[C@@H]2OCCCC[C@H](C)Oc3ccc(NS(=O)(=O)c4ccc(C)cc4)cc3C(=O)N([C@H](C)CO)C[C@H]2C)cc1	.	82.3*	-11.4[16.7 µM]	.	.	.
Cc1nn(Cc2ccccc2Cl)c(Cl)c1/C=C/C(=O)OCC(=O)NC(N)=O	4.6	.	.	0.1	-1.2	-39.7
CN1/C(=C\C(=O)C[n+]2ccc3ccccc3c2)C(C)(C)c2ccccc21	25.1	77.7*	41.5	1.9	3.2	-3.0
COc1ccc(S(=O)(=O)N[C@@H]2C=C[C@H](CC(=O)N3CCC(Cc4ccccc4)CC3)O[C@@H]2CO)cc1	.	16.4	63.4*[16.7 µM]	.	.	.
O=C(CN1CCOCC1)N[C@@H]1CC[C@@H](CCNC(=O)Nc2cc(F)ccc2F)O[C@@H]1CO	.	6.0	5.2[16.7 µM]	.	.	.
SMILES	Rtt109 HAT inh	PAX8 inh HTS	HIV Env fusion	Glyco luc inh	Arr AP2 block	PfHsp90 set2
C[C@@H]1CN([C@@H](C)CO)C(=O)c2cc(NC(=O)CCC(F)(F)F)ccc2O[C@@H](C)CCCCO[C@H]1CN(C)C(=O)Nc1ccccc1	.	26.8	14.5[16.7 µM]	.	.	.
COc1cc(-c2c(-c3cc(OC)c(OC)c(OC)c3)noc2C)ccc1F	.	87.8*	68.1*	.	.	.
CCCOc1ccc(/C=N/NC(=O)CN2CCCCC2)cc1OCC	12.4	5.0	-6.0	0.2	5.0	5.6
O=C(C[C@H]1CC[C@@H]2[C@H](COC[C@H](O)CN2Cc2nccs2)O1)NCc1ccc(F)cc1	.	3.8	-5.9[16.7 µM]	.	.	.
O=C(C[C@@H]1C[C@H]2c3cc(NC(=O)C4CCC4)ccc3O[C@H]2[C@@H](CO)O1)NCc1cccnc1	.	-12.2	11.9[16.7 µM]	.	.	.
O=S(=O)(c1ccc(-c2ccccc2)cc1)N1[C@@H]2CNC[C@H]1C2c1ccc(-c2cccnc2)cc1 (some centres undefined)	.	-36.1	.	.	.	.
C=C1C(=O)[C@]23C[C@H]1CC[C@H]2[C@]1(C)[C@@H](OC(C)=O)CC[C@@](C)(C(=O)O)[C@H]1C[C@@H]3O	.	100.6*	1.2	-1.8	.	.

Source: PubChem (several laboratories)
